Results: publication PMC7059553 (Science translational medicine, 2018)
Like-named read-outs stand apart in the source and are kept apart here.

Key:
[1] = tested on: FaDu cells; test: Cellular H2O2 production, Amplex red assay; format: cell-based, human
In short: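 FaDu cells were grown at 37 °C, 5% CO2 in medium with 10% FBS, 2 mM L-glutamine and 100 μg/mL penicillin/streptomycin. Tests used medium with 10% FBS plus 25 nM sodium selenite. Compound was given in DMSO (0.01% final) across a concentration range or over a time course. H2O2 was read by Amplex red. Runs were in triplicate, shown as mean ± SEM.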

[2] = target: T1, TXNRD1 (Rattus norvegicus, UniProt O89049); test: SecTRAP activity; format: biochemical
T1 sequence (O89049 1-499): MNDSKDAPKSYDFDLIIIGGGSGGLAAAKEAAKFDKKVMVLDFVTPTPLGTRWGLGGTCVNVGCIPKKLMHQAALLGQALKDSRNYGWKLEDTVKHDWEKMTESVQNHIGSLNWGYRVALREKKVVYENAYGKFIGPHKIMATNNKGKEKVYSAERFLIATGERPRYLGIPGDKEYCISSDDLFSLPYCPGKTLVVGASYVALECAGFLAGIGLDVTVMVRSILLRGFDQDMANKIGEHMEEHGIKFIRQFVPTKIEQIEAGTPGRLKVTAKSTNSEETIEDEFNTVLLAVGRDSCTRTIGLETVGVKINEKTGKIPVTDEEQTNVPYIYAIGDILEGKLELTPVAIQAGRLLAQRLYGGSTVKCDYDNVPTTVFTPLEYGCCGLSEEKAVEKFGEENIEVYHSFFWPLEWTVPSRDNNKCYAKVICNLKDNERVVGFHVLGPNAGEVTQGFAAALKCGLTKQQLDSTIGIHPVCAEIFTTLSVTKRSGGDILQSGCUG

[3] = tested on: HCT116 cells; test: Mitochondrial respiration, Seahorse assay; format: cell-based, human
[4] = tested on: SCID mice; test: Single dose escalation toxicity study; conditions: mouse, in vivo, iv
[5] = tested on: primary human fibroblasts, primary keratinocytes, CCD841 colon epithelial cells; format: cell-based
[6] = target: T2, GPX1 (Homo sapiens, UniProt P07203); test: GPX1 inhibition; format: biochemical
T2 sequence (P07203 1-203): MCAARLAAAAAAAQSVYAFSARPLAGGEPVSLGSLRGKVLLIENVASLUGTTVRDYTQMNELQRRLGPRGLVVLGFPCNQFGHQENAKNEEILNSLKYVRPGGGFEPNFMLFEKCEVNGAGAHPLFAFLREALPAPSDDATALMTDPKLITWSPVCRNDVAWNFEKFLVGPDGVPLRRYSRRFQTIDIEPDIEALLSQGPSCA

[7] = tested on: FaDu cells; format: cell-based, human
[8] = target: T1, TXNRD1; test: Reversibility of TXNRD1 inhibition; format: biochemical
[9] = target: T1, TXNRD1; format: binding
[10] = tested on: HCT116 cells; test: Cytotoxicity in HCT116 subclones with altered p53 status or BCL-2 overexpression; format: cell-based, human; conditions: subclones of HCT116 cells
[11] = tested on: PyMT-MMTV mice mammary tumors; test: PyMT-MMTV tumor low frequency dosing study; format: in vivo; conditions: for tumor growth in PyMT-MMTV mice: three weeks; for tumor volumes compared to vehicle controls: mice surviving 20–22 days, p<0.05
[12] = Liver microsome stability; format: in vitro ADME
[13] = tested on: cellular TXNRD activity in FaDu cells; test: Cellular TXNRD activity, insulin-endpoint assay; format: cell-based, human; conditions: 3 hours of compound exposure
[14] = tested on: human TXNRD1 versus human TXNRD2; test: Inhibition of human TXNRD1 versus human TXNRD2 with DTNB as substrate; format: biochemical; conditions: human recombinant enzymes
In short: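 Human recombinant TXNRD1 and TXNRD2 were assayed with DTNB as substrate, with activity read by absorbance change. TXNRD1 buffer was 50 mM Tris pH 7.5, 2 mM EDTA and 0.1 mg/mL BSA. Compounds were in DMSO. Results were normalized to DMSO and no-enzyme controls. Triplicates, mean ± SEM.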

[15] = tested on: JNK and p38 phosphorylation in FaDu cells; test: Western blot of JNK and p38 phosphorylation; format: cell-based, human; conditions: FaDu cells treated for 6 hours
[16] = tested on: FaDu cells; test: Cellular GSH concentrations; format: cell-based, human; conditions: 6 hours at 10×IC50
[17] = tested on: A549 lung carcinoma cells and MEFs; format: cell-based, human, mouse; conditions: for sensitivity of MEFs with the Txnrd1 gene deleted: Txnrd1 -/- vs Txnrd1 fl/fl MEFs
[18] = tested on: FaDu cell xenografts in SCID mice; test: Repeated dose study in FaDu xenograft-bearing mice; format: in vivo; conditions: twice a day i.v., 10 mg/kg TRi-1, 15 mg/kg TRi-2 or 10 mg/kg auranofin; for FaDu xenograft tumor growth: four days
[19] = tested on: MDA-MB-231 xenografts in athymic mice; test: MDA-MB-231 orthotopic xenograft efficacy study; format: in vivo; conditions: for MDA-MB-231 xenograft tumor growth: 22 days, p<0.0001 vs vehicle
[20] = tested on: FaDu cell xenografts in SCID mice; test: [18F]-FDG PET study of FaDu xenografts; format: in vivo, mouse; conditions: 5 mg/kg i.p. once daily
In short: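 Male SCID mice carried FaDu xenografts (1×10^6 cells); baseline scan at day 11, with food removed. Isoflurane anaesthesia on a 37 °C pad. [18F]-FDG i.v., 60-min 3D acquisition. Treatment was i.p. once daily (n=8) or vehicle (n=9), rescanned on day 3. SUVmean was taken over ROIs ≥1.8×10^5 Bq/mL, and day 3 was compared with day 0 by paired t-test.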

[21] = tested on: FaDu cells; test: Cytotoxicity towards FaDu cells, 72 hours; format: cell-based, human; conditions: 72 hours of incubation
In short: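 Viability of FaDu cells after 72 h with test compound, in medium with 10% FBS and 25 nM sodium selenite, at 37 °C and 5% CO2. DMSO vehicle at 0.01% final. Run in triplicate and reported as mean ± SEM.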

[22] = tested on: human cancer cell lines; format: cell-based
[23] = tested on: FaDu cells; format: cell-based, human; remark: listed apart in the source
[24] = tested on: NCI-60 cell panel; conditions: read-out: average growth inhibition to 50% (GI50); average over NCI-60 cell panel, screened previously; ref https://dtp.cancer.gov, NSC351105 (TRi-2) and NSC321521 (auranofin); cited from earlier work
[25] = HCT116 cells, 30-minute or 5-hour exposure
[26] = i.p. twice a week, TRi-1 5 mg/kg, auranofin 10 mg/kg

In the case of `COc1ccc([N+](=O)[O-])c(S(=O)(=O)c2ccc(Cl)cc2)n1` [TRi-1], the “cellular H2O2 production” value [1] is reported as “increased cellular H2O2 production”, the “SecTRAP formation (NADPH-dependent redox cycling with juglone)” value ([2]; after inhibition of normal TXNRD1 activity and desalting) is reported as “maintained substantial NADPH-dependent redox cycling with juglone” and the ATP-coupled basal respiration [3, 25] is reported as “lacked effects on basal respiration”. For the same compound, the maximal respiratory capacity [3, 25] was “little effect on maximal respiratory capacity”, the “highest administrable dose tolerated without overt signs of toxicity” value [4] was 10 mg/kg and the “potency against non-cancerous cells compared to cancer cell lines” value [5] was “reduced potency”. The “less efficient in inhibiting GPX1 than TXNRD1” value [6] was “over 1000 fold”, the “effect of GSH depletion with BSO on cytotoxicity” value [7] was “enhanced the cytotoxicity” and the “mode of TXNRD1 inhibition” value ([8]; with or without NADPH, before and after desalting) was “irreversibly inhibit TXNRD1 in an NADPH-dependent manner”. For the same compound, the “thermal stability of NADPH-reduced TXNRD1 upon incubation with compound” value [9] was “stability was increased”, the “resistance upon altered p53 status or BCL-2 overexpression” value [10] was “no apparent resistance” and the “tumor growth in PyMT-MMTV mice” value [11, 26] was “impaired tumor growth”. The “tumor volumes compared to vehicle controls” value [11] was “significantly smaller compared to the vehicle controls”, the “metabolism in liver microsomes” value [12] was “rather rapid metabolism” and the “inhibition of cellular TXNRD activity” value [13] was “equal or greater potency compared to that of auranofin”. The “specificity for TXNRD1 compared to inhibition of TXNRD2” value [14] was 5- to 10 fold, the “JNK and p38 phosphorylation” value [15] was “efficiently activated JNK and p38 phosphorylation” and the “effect on cellular GSH concentrations” value [16] was “no effect on cellular GSH concentrations”. For the same compound, the “cytotoxicity towards MEF cells versus A549 cells” value [17] was “preferentially toxic towards the A549 cells”, the “sensitivity of MEFs with the Txnrd1 gene deleted” value [17] was “additional resistance” and the “toxicity and mouse weight in repeated dose study” value [18] was “no signs of overt toxicity or changes in mouse weight”. For the same compound, the “FaDu xenograft tumor growth” value [18] was “decreased tumor growth compared to vehicle controls within four days”, the “MDA-MB-231 xenograft tumor growth” value ([19]; 10 mg/kg i.p.) was “significantly decreased compared to the vehicle controls” and the complete tumor regression ([19]; 10 mg/kg i.p., n=12) was “one tumor in the TRi-1 i.p. group completely regressing”. The “systemic toxicity in MDA-MB-231 xenograft study” value ([19]; 10 mg/kg i.v. or i.p.) was “no signs of overt systemic toxicity”, the “MDA-MB-231 xenograft tumor growth” value ([19]; 10 mg/kg i.v.) was “significantly decreased compared to the vehicle controls” and the “activated caspase-3 staining in excised xenografts” value ([20]; between days three and four) was “increased staining for activated caspase-3”. For the same compound, the “[18F]-FDG uptake in viable parts of the tumors” value ([20]; day 3 vs day 0) was “markedly decreased”.
In the case of `COc1cccc(S(=O)(=O)c2ccc(Cl)cc2)n1` [TRi-62], the “cytotoxicity towards FaDu cells” value [21] is reported as “loss of cytotoxicity”.
For `CC(=O)OC[C@H]1O[C@@H]([S-])[C@H](OC(C)=O)[C@@H](OC(C)=O)[C@@H]1OC(C)=O.CCP(CC)CC.[Au+]` [auranofin, reference compound], the “cellular H2O2 production” value [1] was “increased cellular H2O2 production”, the “SecTRAP formation (NADPH-dependent redox cycling with juglone)” value [2] was “maintained substantial NADPH-dependent redox cycling with juglone” and the maximal respiratory capacity [3] was “impaired maximal respiratory capacity”. The ATP-coupled basal respiration [3, 25] was “deteriorated ATP-coupled respiration”, the “potency against non-cancerous cells compared to cancer cell lines” value [5] was “only displayed lower potency against the CDD841 cells” and the “less efficient in inhibiting GPX1 than TXNRD1” value [6] was “over 1000 fold”. For the same compound, the GPX1 inhibition ([6]; preincubated with GPX1 in the absence of GSH, high concentrations) was “moderate inhibition”, the “effect of GSH depletion with BSO on cytotoxicity” value [7] was “enhanced the cytotoxicity” and the “mode of TXNRD1 inhibition” value [8] was “irreversibly inhibit TXNRD1 in an NADPH-dependent manner”. For the same compound, the “thermal stability of NADPH-reduced TXNRD1 upon incubation with compound” value [9] was “not with TRi-2 or auranofin”, the “cytotoxic potency, side-by-side comparison” value [22] was “on average more potent than TRi-1” and the “resistance upon altered p53 status or BCL-2 overexpression” value [10] was “no apparent resistance”. For the same compound, the “cytotoxicity in colony-forming assay” value [23] was “more cytotoxic than TRi-1”, the survival during observation [11, 26] was “two mice in the auranofin group had to be sacrificed due to poor health” and the “tumor growth in PyMT-MMTV mice” value [11, 26] was “impaired tumor growth”. For the same compound, the “tumor volumes compared to vehicle controls” value [11] was “significantly smaller compared to the vehicle controls”, the “metabolism in liver microsomes” value [12] was “rather rapid metabolism” and the “TXNRD1 versus TXNRD2 inhibition profile” value [14] was “pan-TXNRD inhibitor”. For the same compound, the “JNK and p38 phosphorylation” value [15] was “did not activate JNK and p38 phosphorylation as robustly”, the “effect on cellular GSH concentrations” value [16] was “lowered GSH” and the “cytotoxicity towards MEF cells versus A549 cells” value [17] was “similarly cytotoxic towards these two cell types”. For the same compound, the “sensitivity of MEFs with the Txnrd1 gene deleted” value [17] was “minimally affected”, the “toxicity and mouse weight in repeated dose study” value [18] was “no signs of overt toxicity or changes in mouse weight” and the “FaDu xenograft tumor growth” value [18] was “decreased tumor growth compared to vehicle controls within four days”. The GI50 [24] was 0.76 µM.
